From publication PMC6159316 (Journal of Insect Science, 2018)
Like-named read-outs stand apart in the source and are kept apart here.

What was measured:
CSP3 = biological target: T1, CSP3 (Chilo suppressalis, UniProt V9PY40); assay type: binding; details: for IC50: read-out: CSP3 IC50, displacement of 1-NPN, ligand 2–30 µM; for activity at 30 µM: pH 7.4, read-out: CSP3 Intensity %; for Ki: read-out: CSP3 Ki, competitive binding with 1-NPN
T1 sequence (V9PY40 19-126): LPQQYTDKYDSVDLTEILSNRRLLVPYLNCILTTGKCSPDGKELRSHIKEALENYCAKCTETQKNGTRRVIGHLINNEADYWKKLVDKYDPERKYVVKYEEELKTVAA
Method in brief: (§1)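 Mature CSP cDNA in pET-30a(+), expressed in E. coli, purified, His-tag cleaved with enterokinase. […] Competition: 2 µM protein plus 2 µM 1-NPN in 50 mM Tris–HCl, titrated with 1 mM odorant stock to 2–30 µM final. Excitation 337 nm, emission 400–460 nm, three replicates.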

CSP1 = biological target: T2, CSP1 (Chilo suppressalis, UniProt V9PY22); assay type: binding; details: for IC50: read-out: CSP1 IC50, displacement of 1-NPN, ligand 2–30 µM; for Ki: read-out: CSP1 Ki, competitive binding with 1-NPN; for activity at 30 µM: pH 7.4, read-out: CSP1 Intensity %
T2 sequence (V9PY22 18-122): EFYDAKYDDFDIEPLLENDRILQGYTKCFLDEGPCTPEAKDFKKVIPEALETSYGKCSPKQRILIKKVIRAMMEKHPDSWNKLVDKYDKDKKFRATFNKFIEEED
Method in brief: as §1

CSP2 = assay type: binding, Chilo suppressalis; details: for IC50: read-out: CSP2 IC50, displacement of 1-NPN, ligand 2–30 µM; for Ki: read-out: CSP2 Ki, competitive binding with 1-NPN
adult C. suppressalis = details: ref Wei et al. 2013, Khuhro et al. 2017a; cited from earlier work

Molecule	IC50 (CSP3)	IC50 (CSP1)	IC50 (CSP2)	Ki (CSP2)	activity at 30 µM (CSP3)	activity at 30 µM (CSP1)	also measured
CCCCCCCCCCCC(=O)O [Lauric acid]	> 30 µM	> 30 µM	> 30 µM				
O=Cc1ccccc1 [Benzaldehyde]			28.5 µM	24.5 µM	44.2 ± 3.53%	34.2 ± 2.35%	
CC/C=C\CCOC(C)=O [Z3-Hexenyl acetate]	> 30 µM	> 30 µM	> 30 µM				
CCOC(=O)c1ccccc1 [Ethyl benzoates]	> 30 µM	> 30 µM	> 30 µM				
CCC/C=C/CO [E2-hexenol]	> 30 µM	> 30 µM	> 30 µM				
CCCCCCCCCCCCCCCC(=O)O [Palmitic acid]			> 30 µM		> 100%	78.2 ± 0.93%	
CCCCCC(C)=O [2-Heptanone]			> 30 µM		82 ± 3.87%	49.3 ± 1.89%	
CCC/C=C\C=O [Z2-Hexenal]	> 30 µM	15.8 µM		28.6 µM			Ki (CSP1): 12.2 µM
CCCCCCO [Hexyl alcohol]			> 30 µM		67.7 ± 3.05%	64 ± 4.34%	
CCCCCCCCC=O [1-Nonaldehyde]			> 30 µM		75 ± 2.3%	74.1%	
CC/C=C\CCO [E3-Hexenol]	> 30 µM	> 30 µM	> 30 µM				
OCc1ccccc1 [Benzyl alcohol]			> 30 µM		84.1 ± 2.96%	67.5 ± 2.24%	
CC1=CC[C@H](C(C)C)C=C1 [α-Phellandrene]			> 30 µM		95.3 ± 1.58%	73 ± 2.46%	
CCC/C=C/C=O [E2-Hexenal]	> 30 µM	> 30 µM	> 30 µM				

More lines, main results first:

IC50 (CSP3)	IC50 (CSP1)	IC50 (CSP2)	Ki (CSP2)	activity at 30 µM (CSP3)	activity at 30 µM (CSP1)	Molecule	also measured
> 30 µM	> 30 µM	> 30 µM				CCC/C=C/COC(C)=O [E2-Hexenyl acetate]	
> 30 µM	11.8 µM	19.3 µM	16.6 µM			CCCCCCCCCCCC=O [Laurinaldehyde]	Ki (CSP1): 9.16 µM; Ki (CSP1; listed as laurinaldehyde): ≤ 10 µM
		> 30 µM		84.7 ± 2.37%	58.9 ± 2.59%	CCCCCCCC/C=C\CCCCCCCC(=O)O [Oleic acid]	
		10.8 µM	9.25 µM	91.8 ± 1.7%	48.9%	CCCCCC(C)O (stereo not shown) [2-Heptanol]	Ki (CSP2; listed as 2-heptanol): ≤ 10 µM
> 30 µM	> 30 µM	> 30 µM				C=CC(C)=CCC=C(C)C [Ocimene]	
9.9 µM	17.4 µM	11.1 µM	9.55 µM			CCCCCC/C=C\CCCCCCCC=O [Z9-Hexadecenal]	Ki (CSP3): 8.86 µM; Ki (CSP1): 13.5 µM
6.96 µM	20.9 µM	10.3 µM	8.89 µM			CCCC/C=C\CCCCCCCCCC=O [Z11-Hexadecenal]	Ki (CSP3): 6.23 µM; Ki (CSP1): 16.2 µM
> 30 µM	> 30 µM	20.7 µM	17.7 µM			CC/C=C\CCO [Z3-Hexenol]	
		20.6 µM	17.7 µM	89.17 ± 0.88%	55.6 ± 3.45%	CCCCC/C=C\C/C=C\CCCCCCCC(=O)O [Linoleic acid]	
		10.7 µM	9.22 µM	45.2 ± 1.9%	47.2 ± 1.16%	C[C@@H]1CC[C@H]2C(C)(C)[C@H]3C[C@@]12CC[C@@]3(C)O [(+)-Cedrol]	Ki (CSP2; listed as (+)-cedrol): ≤ 10 µM
25.1 µM	> 30 µM	20 µM	17.2 µM			CCCC/C=C\CCCCCCCCCCCC=O [Z13-Octadecenal]	Ki (CSP3): 22.5 µM
		24.3 µM	20.9 µM	72.8 ± 2.06%	24.8 ± 1.61%	CCCCCCCCCCCC(C)=O [2-Tridecanone]	
		23.6 µM	20.3 µM	67.6 ± 0.91%	27.9 ± 2.11%	CCCCCCCCCCCCCC(C)=O [2-Pentadecanone]	
> 30 µM	27.6 µM	24 µM	20.4 µM			Farnesene	electroantennographic (EAG) response (adult C. suppressalis): significant EAG response; binding affinity class for CSP3 (plant volatiles) (CSP3; criteria for plant volatiles): did not show high or moderate binding affinity; binding affinity class for CSP1 (plant volatiles) (CSP1; criteria for plant volatiles): did not show high or moderate binding affinity; Ki (CSP1): 23.3 µM; binding affinity class for CSP2 (plant volatiles) (CSP2; criteria for plant volatiles): did not show high or moderate binding affinity
		18.4 µM	15.8 µM	53.5 ± 1.87%	85.8%	CC=CC=CCO [2,4 hexadienol]	
